Data from ChEMBL document CHEMBL1811757, “Discovery of naturally occurring aurones that are potent allosteric inhibitors of hepatitis C virus RNA-dependent RNA polymerase” (J Med Chem, 2011).
Activity calls are given as the source filed them. No cut-off for these calls is given here.

Tests used:
[1] = Inhibition of HCV genotype 1b J4 N-terminal His-tagged NS5Bdelta21 polymerase expressed in Escherichia coli C41(DE3) assessed as amount of double-stranded RNA synthesis; design: species or system Hepatitis C virus isolate HC-J4
[2] = tested on: Hepatitis C virus isolate HC-J4; assay: Inhibition of HCV genotype 1b J4 N-terminal His-tagged NS5Bdelta21 polymerase expressed in Escherichia coli C41(DE3) assessed as amount of double-stranded RNA synthesis at 20 uM
Huh-7 = assay: Cytotoxicity against human HuH7 cells up to 512 uM after 72 hrs by MTT assay; assay type: cell-based; settings: huh-7, 72 h
How it was run: (§1)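 Cells trypsinized in exponential growth and plated at 2000 (HuH7) or 1000 (HEK293) per well. Allowed to attach 96 h at 37°C, 5% CO2. Drug diluted in medium with 1% DMSO final, then 72 h at 37°C, 5% CO2. Viability read by MTT colorimetric assay.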

HEK293 = assay: Cytotoxicity against human HEK293 cells up to 512 uM after 72 hrs by MTT assay; assay type: cell-based; settings: hek293, 72 h; how it was run: as §1
[3] = tested on: Hepatitis C virus isolate HC-J4; assay: Ratio of IC50 for HCV genotype 1b J4 NS5Bdelta21 polymerase P495L mutant to IC50 for HCV genotype 1b J4 wild type N-terminal His-tagged NS5Bdelta21 polymerase
How it was run: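 IC50 measured in cell-free poly U/ATP double-stranded RNA synthesis assay for purified His-tagged NS5BΔ21 P495L mutant and wild type, both prepared identically by Ni-NTA purification. Mutant IC50 divided by wild-type IC50 and reported as fold difference. A Thumb Pocket I benzimidazole inhibitor served as control.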

Hepatitis C virus = assay: Antiviral activity against HCV JFH-1 assessed as inhibition of viral replication by cell based assay; assay type: functional, organism-based, Hepacivirus hominis
[4] = tested on: RNA-directed RNA polymerase (Hepacivirus hominis), O39930 [H95Q]; assay: Inhibition of HCV genotype 1b J4 NS5Bdelta21 polymerase H95Q mutant expressed in Escherichia coli C41(DE3) assessed as amount of double-stranded RNA synthesis; settings: Hepatitis C virus isolate HC-J4
RNA-directed RNA polymerase (Hepacivirus hominis), O39930 [H95Q], sequence (O39930 entry or part of it H95Q): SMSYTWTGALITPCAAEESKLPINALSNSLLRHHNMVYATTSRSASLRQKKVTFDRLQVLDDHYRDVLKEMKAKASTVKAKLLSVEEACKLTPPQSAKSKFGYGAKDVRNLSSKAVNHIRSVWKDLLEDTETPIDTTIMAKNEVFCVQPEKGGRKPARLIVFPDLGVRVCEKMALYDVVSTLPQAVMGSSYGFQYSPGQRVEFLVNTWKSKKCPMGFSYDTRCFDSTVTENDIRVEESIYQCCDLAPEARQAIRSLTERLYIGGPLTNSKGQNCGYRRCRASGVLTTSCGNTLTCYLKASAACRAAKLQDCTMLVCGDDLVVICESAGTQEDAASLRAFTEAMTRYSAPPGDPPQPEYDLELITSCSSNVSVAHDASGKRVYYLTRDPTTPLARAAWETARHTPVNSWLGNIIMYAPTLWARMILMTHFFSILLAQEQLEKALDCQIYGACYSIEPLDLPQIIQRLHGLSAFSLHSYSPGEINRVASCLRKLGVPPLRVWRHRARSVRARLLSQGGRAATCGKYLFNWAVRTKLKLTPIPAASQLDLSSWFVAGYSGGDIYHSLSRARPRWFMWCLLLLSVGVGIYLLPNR
How it was run: (§2)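 N-terminal His6-tagged NS5BΔ21 (C-terminal 21 residues removed) point mutants, made by site-directed mutagenesis, sequence-verified and purified like wild type: Ni-NTA affinity, imidazole elution, dialysis into Tris pH 7.5/sodium acetate/DTT/EDTA/10% glycerol. Cell-free assay quantifies double-stranded RNA synthesized on poly U homopolymeric template with ATP. IC50 determined per mutant.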

[5] = tested on: RNA-directed RNA polymerase (Hepacivirus hominis), O39930 [C316Y]; assay: Inhibition of HCV genotype 1b J4 NS5Bdelta21 polymerase C316Y mutant expressed in Escherichia coli C41(DE3) assessed as amount of double-stranded RNA synthesis; settings: Hepatitis C virus isolate HC-J4; how it was run: as §2
RNA-directed RNA polymerase (Hepacivirus hominis), O39930 [C316Y], sequence (O39930 entry or part of it C316Y): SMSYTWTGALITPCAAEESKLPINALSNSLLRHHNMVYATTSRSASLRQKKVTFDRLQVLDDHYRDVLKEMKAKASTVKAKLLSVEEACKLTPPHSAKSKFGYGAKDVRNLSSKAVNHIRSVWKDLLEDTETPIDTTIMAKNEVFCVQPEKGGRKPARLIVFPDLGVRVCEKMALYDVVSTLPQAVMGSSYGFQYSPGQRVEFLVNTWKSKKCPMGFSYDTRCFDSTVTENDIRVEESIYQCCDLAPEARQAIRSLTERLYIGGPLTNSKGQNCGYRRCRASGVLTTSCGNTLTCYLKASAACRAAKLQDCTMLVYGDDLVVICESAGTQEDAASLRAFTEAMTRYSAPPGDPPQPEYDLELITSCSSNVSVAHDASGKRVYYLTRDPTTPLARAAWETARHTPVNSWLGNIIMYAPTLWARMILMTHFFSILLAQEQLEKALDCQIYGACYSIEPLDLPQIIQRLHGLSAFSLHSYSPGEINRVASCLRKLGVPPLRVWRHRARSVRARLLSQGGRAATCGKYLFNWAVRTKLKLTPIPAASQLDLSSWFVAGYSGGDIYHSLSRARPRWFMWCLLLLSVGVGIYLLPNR

[6] = tested on: RNA-directed RNA polymerase (Hepacivirus hominis), O39930 [M423T]; assay: Inhibition of HCV genotype 1b J4 NS5Bdelta21 polymerase M423T mutant expressed in Escherichia coli C41(DE3) assessed as amount of double-stranded RNA synthesis; settings: Hepatitis C virus isolate HC-J4; how it was run: as §2
RNA-directed RNA polymerase (Hepacivirus hominis), O39930 [M423T], sequence (O39930 entry or part of it M423T): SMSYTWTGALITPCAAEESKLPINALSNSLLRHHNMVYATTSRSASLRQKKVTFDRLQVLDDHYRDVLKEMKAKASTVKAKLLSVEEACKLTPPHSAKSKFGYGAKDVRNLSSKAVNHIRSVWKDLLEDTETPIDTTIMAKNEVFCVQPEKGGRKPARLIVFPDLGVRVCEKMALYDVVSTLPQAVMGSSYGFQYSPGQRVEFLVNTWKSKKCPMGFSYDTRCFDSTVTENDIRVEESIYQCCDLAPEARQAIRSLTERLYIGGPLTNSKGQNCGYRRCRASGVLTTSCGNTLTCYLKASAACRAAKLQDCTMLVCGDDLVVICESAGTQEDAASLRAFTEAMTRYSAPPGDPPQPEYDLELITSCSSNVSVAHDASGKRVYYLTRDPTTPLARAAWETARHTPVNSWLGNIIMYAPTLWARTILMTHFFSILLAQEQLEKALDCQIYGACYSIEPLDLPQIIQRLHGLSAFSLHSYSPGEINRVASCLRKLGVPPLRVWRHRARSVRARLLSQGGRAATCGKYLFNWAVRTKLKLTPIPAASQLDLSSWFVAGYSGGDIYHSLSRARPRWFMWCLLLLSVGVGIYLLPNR

Row | SMILES | IC50 [1] [µM] | inhibition [2] [%] | Activity (Huh-7) | Activity (HEK293) | Ratio IC50 [3] | IC50 (Hepatitis C virus) [µM] | inhibition [4] | inhibition [5] | inhibition [6]
1 | O=C1/C(=C/c2ccc(C3CCCCC3)cc2)Oc2cc(OCc3ccccc3)cc(OCc3ccccc3)c21 | > 20 | 3 | Non-toxic | Non-toxic |  |  |  |  | 
2 | O=C1/C(=C/c2ccc(O)cc2)Oc2cc(O)ccc21 | > 20 | 35 | Non-toxic | Non-toxic |  |  |  |  | 
3 | COc1cc(OC)c2c(c1)O/C(=C\c1ccccc1O)C2=O | > 20 | 0.7 | Non-toxic | Non-toxic |  |  |  |  | 
4 | O=C1/C(=C/c2cccc(O)c2)Oc2cc(O)ccc21 | > 20 | 10 | Non-toxic | Non-toxic |  |  |  |  | 
5 | CN1CCN(c2ccc(/C=C3\Oc4cccc(O)c4C3=O)cc2)CC1 | 3.8 | 94 | Non-toxic | Non-toxic |  |  |  |  | 
6 | CC(=O)Nc1ccc(-c2ccc(Cl)cc2)c(COc2ccc(-c3nc4cc(C(=O)O)ccc4n3C3CCCCC3)cc2)c1 |  |  |  |  | 10 |  |  |  | 
7 | COc1cc(OC)c2c(c1)O/C(=C\c1ccc(C3CCCCC3)cc1)C2=O | > 20 | 2 | Non-toxic | Non-toxic |  |  |  |  | 
8 | COc1cccc(OC)c1/C=C1\Oc2cccc(O)c2C1=O | > 20 | 47 | Non-toxic | Non-toxic |  |  |  |  | 
9 | CCCCc1ccc(/C=C2\Oc3cc(OC)cc(OC)c3C2=O)cc1 | > 20 | 3 | Non-toxic | Non-toxic |  |  |  |  | 
10 | O=C1/C(=C/c2ccc(O)cc2)Oc2cccc(O)c21 | 5.9 | 60 | Non-toxic | Non-toxic | 6 | 18 | Active | Active | Active
11 | O=C1/C(=C/c2ccc(O)cc2O)Oc2cccc(O)c21 | 2.6 | 94 | Non-toxic | Non-toxic |  |  |  |  | 
12 | O=C1/C(=C/c2ccccc2F)Oc2cccc(O)c21 | > 20 | 58 | Non-toxic | Non-toxic |  |  |  |  | 
13 | O=C1/C(=C/c2ccccc2)Oc2cccc(O)c21 | 14.6 | 57 | Non-toxic | Non-toxic |  |  |  |  | 
14 | O=C1/C(=C/c2ccccc2O)Oc2cccc(O)c21 | 11.1 | 56 | Non-toxic | Non-toxic |  |  |  |  | 
15 | COc1cc(OC)c(/C=C2\Oc3cccc(O)c3C2=O)c(OC)c1 | > 20 | 52 | Non-toxic | Non-toxic |  |  |  |  | 
16 | COc1ccc(/C=C2\Oc3cc(O)cc(O)c3C2=O)c(OC)c1OC | > 20 | 50 | Non-toxic | Non-toxic |  |  |  |  | 
17 | CCCCc1ccc(/C=C2\Oc3cccc(O)c3C2=O)cc1 | > 20 | 42.7 | Non-toxic | Non-toxic |  |  |  |  | 
18 | COc1ccc(/C=C2\Oc3cccc(O)c3C2=O)c(OC)c1 | 9.7 | 75 | Non-toxic | Non-toxic |  |  |  |  | 
19 | CCCCc1ccc(/C=C2\Oc3cc(F)cc(F)c3C2=O)cc1 | > 20 |  | Non-toxic | Non-toxic |  |  |  |  | 
20 | COc1cc(OC)c2c(c1)O/C(=C\c1cccc(O)c1)C2=O | > 20 | 11 | Non-toxic | Non-toxic |  |  |  |  | 
21 | O=C1/C(=C/c2ccccc2O)Oc2cc(O)ccc21 | > 20 | 18 | Non-toxic | Non-toxic |  |  |  |  | 
22 | CCCCc1ccc(/C=C2\Oc3ccccc3C2=O)cc1 | > 20 |  | Non-toxic | Non-toxic |  |  |  |  | 
23 | Cc1ccc(/C=C2\Oc3cccc(O)c3C2=O)c(C)c1 | 5.8 | 64 | Non-toxic | Non-toxic |  |  |  |  | 
24 | O=C1/C(=C/c2ccc(F)cc2F)Oc2cccc(F)c21 | > 20 | 10 | Non-toxic | Non-toxic |  |  |  |  | 
25 | CCCCn1cc(/C=C2\Oc3cc(O)cc(O)c3C2=O)c2ccccc21 | 2.2 | 95 | Non-toxic | Non-toxic |  |  |  |  | 
26 | COc1cccc(/C=C2\Oc3cc(O)cc(O)c3C2=O)c1OC | > 20 | 74 | Non-toxic | Non-toxic |  |  |  |  | 
27 | COc1cc(OC)c2c(c1)O/C(=C\c1ccc(C)cc1C)C2=O | > 20 | 14 | Non-toxic | Non-toxic |  |  |  |  | 

Continued, in another order:

Row | IC50 [1] [µM] | inhibition [2] [%] | SMILES | Activity (Huh-7) | Activity (HEK293) | Ratio IC50 [3] | IC50 (Hepatitis C virus) [µM] | inhibition [4] | inhibition [5] | inhibition [6]
28 | 9.7 | 61 | O=C1/C(=C/c2ccc(O)cc2)Oc2cc(O)cc(O)c21 | Non-toxic | Non-toxic |  | 40 |  |  | 
29 | 2.3 | 92 | O=C1/C(=C/c2ccc(C3CCCCC3)cc2)Oc2cc(O)cc(O)c21 | Non-toxic | Non-toxic |  |  |  |  | 
30 | > 20 | 37 | O=C1/C(=C/c2cccc(O)c2)Oc2cccc(O)c21 | Non-toxic | Non-toxic |  |  |  |  | 
31 | 15.1 | 59 | O=C1/C(=C/c2ccccc2)Oc2cc(O)cc(O)c21 | Non-toxic | Non-toxic |  |  |  |  | 
32 | 3.6 | 79 | CCc1ccc(/C=C2\Oc3cc(O)cc(O)c3C2=O)cc1 | Non-toxic | Non-toxic |  |  |  |  | 
33 | 3.1 | 78 | CC(C)c1ccc(/C=C2\Oc3cc(O)cc(O)c3C2=O)cc1 | Non-toxic | Non-toxic |  |  |  |  | 
34 | 11.2 | 80 | O=C1/C(=C/c2ccc(F)cc2)Oc2cc(O)cc(O)c21 | Non-toxic | Non-toxic |  |  |  |  | 
35 | 5.8 | 81 | O=C1/C(=C/c2ccc(O)cc2O)Oc2cc(O)cc(O)c21 | Non-toxic | Non-toxic |  |  |  |  | 
36 | > 20 | 37 | COc1cc(OC)c2c(c1)O/C(=C\c1ccc(O)cc1)C2=O | Non-toxic | Non-toxic |  |  |  |  | 
37 | > 20 | 60.8 | CC(C)(C)c1ccc(/C=C2\Oc3cccc(O)c3C2=O)cc1 | Non-toxic | Non-toxic |  |  |  |  | 
38 | > 20 | 29.9 | CC(C)c1ccc(/C=C2\Oc3cccc(O)c3C2=O)cc1 | Non-toxic | Non-toxic |  |  |  |  | 
39 | 11.4 | 66 | O=C1/C(=C/c2ccc(N3CCOCC3)cc2)Oc2cc(O)cc(O)c21 | Non-toxic | Non-toxic |  |  |  |  | 
40 | 5.4 | 85 | O=C1/C(=C/c2ccc(O)c(O)c2)Oc2cc(O)cc(O)c21 [AUREUSIDIN] |  |  |  |  |  |  | 
41 | > 20 | 33 | O=C1/C(=C/c2ccccc2O)Oc2cc(O)cc(O)c21 | Non-toxic | Non-toxic |  |  |  |  | 
42 | 2.5 | 93 | CCCCc1ccc(/C=C2\Oc3cc(O)cc(O)c3C2=O)cc1 | Non-toxic | Non-toxic |  |  |  |  | 
